From the EternaBench riboswitch data

System: MS2 coat protein
Test: apparent Kd, MS2 coat protein; higher = weaker binding; RNA-MaP array; FMN 200 µM where present
How it was run: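 The apparent Kd is reported as the median of filtered per-cluster binding-curve fits. To get these curves, designs transcribed by stalled E. coli RNA polymerase on Illumina sequencing-chip clusters were titrated with SNAP-549-labelled MS2 coat protein from 0.7 or 1.5 nM, doubling to 3 µM. Titrations were run without and then with constant ligand in 100 mM Tris-HCl pH 7.5, 80 mM KCl, 4 mM MgCl2, BSA, DTT, yeast tRNA and Tween-20, and green signal was normalised to red-channel RNA signal and control-cluster median Fmax.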

[1] = designed as: OFF switch for flavin mononucleotide, no ligand
[2] = ligand present: flavin mononucleotide, designed as: OFF switch for flavin mononucleotide
[3] = designed as: ON switch for flavin mononucleotide, no ligand
[4] = ligand present: flavin mononucleotide, designed as: ON switch for flavin mononucleotide

Sequence	apparent Kd [1] [nM]	apparent Kd [2] [nM]	apparent Kd [3] [nM]	apparent Kd [4] [nM]
UGUGUGUGUGUGAGGAUAUCGGGCCCGAAAGGGCCCGAGAAGGCACAUGAGGAUCACCCAUGUAAGCGCGCGCG	321	108	–	–
AAAUCGGUAGAGGAUAUUGUACAGGAAACGGUGCGAGAAGGUUGCACAUGAGGAUCACCCAUGUUUAGUUGCGA	34.9	34	–	–
CAGAGUAAAGGAUAUACAUGAGGAUCACCCAUGUUUAGACCGACGACACGUCCUAGUUGUAGAAGGUUAUUUUG	82.2	68.7	–	–
AAGAGACAUCAGAAGGGAACCCAAACGCGCGGUUCAGGAUAUGAGAUCUUAUGUAGUUCGACAUGAGGAUCACCCAUGUCCGCG	–	–	101	8.22
GCGUAACAUGAGGAUCACCCAUGUACUCGAGAAAUCGAGUGUAGAAGGGUGACCGGUCGUUUGGCACAGGAUAUACACGCUGUG	–	–	31.1	14.1
CGUAUGUCAGGAUAUGCGCGCGAUCAUUACACUCGGAAUUGGCAGAAGGGACAUGAGGAUCACCCAUGUGGCCC	34.4	37.4	–	–
CAGUACUGAGGAUAUACAUGAGGAUCACCCAUGUUUUCCAGCUAGGAUACUAGCAAAUGUAGAAGGCAGUACUG	25.1	249	–	–
CAUUCGUGUCUAGGAUAUGAGUGACAAGCGCGAGAUUUUCUCGCCGCUAGCUCAGAAGGAGACAUGAGGAUCACCCAUGUAAGG	60.1	11.8	–	–
GAAAACGCAGAGGAUAUUCCAGAUCUAAGCUGCGAAGAAGGCUGCACAUGAGGAUCACCCAUGUGGUCUUUAAA	18.8	116	–	–
CAGCGAUAGCUGAAUGGUACAUGGGAGGAUAUGGGUUGACAUGAGGAUCACCCAUGUAAAUAAUACUAGAAGGCCCAUGUACCU	–	–	191	9.38
UCUAAUUAGUGAGGAUAUGCAUAAUUUAUAACUGCAGAAGGCACAAACCUCAAGACAUGAGGAUCACCCAUGUGGAAUAUAGAU	93.8	215	–	–
ACAUGAGAUCGAGGAUAUUUUGUACCUACAUGUGACAUGAGGAUCACCCAUGUGGUAAGUAUGAGAAAGAAGGCGAAGAUAUGU	–	–	41.4	22.1
GUAGCAUGCCAAGGAUAUUCAUAUAGUAGGCAAACAUGAGGAUCACCCAUGUAAUGAGAGCAGUGGGAGAAGGUGGGAUGCUAC	–	–	51.5	31.9
GGGUACAUCGGAGGAUAUCAUGUAAAUACAUGAGGAUCACCCAUGUCGAUGGAGACAUCGGUGAUUGAGAAGGCCGAUGUACCG	–	–	14.8	90
GGGUGACAUGAGGAUCACCCAUGUCAGGAUAUGGGCCCGGGUUUGAAAGGGCCCGGGCCCAGAAGGGACUGCCC	55.3	127	–	–
GCCAUCGCAUGAGGAUAUGCUCCGGUUUCCGGAGCAGAAGGCAUGUAAUAAAACAUGAGGAUCACCCAUGUAGUUAAGAUGGCA	–	–	7.94	6
AUCAGCUCGUCAGGAUAUACGUGACUGCGUCAGCAGUGUGGUAAGAUCACAUGAGGAUCACCCAUGUAGAAGGGACGAGCUGAU	53.2	580	–	–
CGCUUUAUAUAUUUGGCAAGAAUCAGAAGGCGUUACAUGAGGAUCACCCAUGUUUUGUAUAGUAACGAGGAUAUGAUAUGAGCG	14.6	14.8	–	–
AAUAACAGAGGAUAUACUAUUUUAUGUAUUUAUUAUUUUGAACAUGAGGAUCACCCAUGUAGAAGGCUGAAUGA	26.4	22	–	–
GCAGGUUAAGUCAGGAUAUACCUAUGGAUACAUAGGUAGAAGGGACAUGAGGAUCACCCAUGUGUCUCGCCUGC	87.8	148	–	–
